# Screening data (PubChem)
# ABCB6 inh 2: human ABCB6 transporter inhibition | hit rate 0.19% among 360,000 | K562-ABCB6 porphyrin accumulation, flow cytometry, 1 h; hits give low values | fluorescence ratio to DMSO, % at 10 µM;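 active means fluorescence ratio to DMSO below 75%, the collection mean minus 3 SD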;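 further: signal is porphyrin accumulated inside mitochondria; lower ratio means ABCB6 inhibition with less porphyrin fluorescence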
# AHR act: activators of human aryl hydrocarbon receptor. P35869. hit rate 2.5% among 320,000. activation, % at 5 µM. AHR-responsive luciferase reporter cells, luminescence. AID 2796; in the data active means activation above about 47%
# Target sequence (P35869 whole entry, looked up): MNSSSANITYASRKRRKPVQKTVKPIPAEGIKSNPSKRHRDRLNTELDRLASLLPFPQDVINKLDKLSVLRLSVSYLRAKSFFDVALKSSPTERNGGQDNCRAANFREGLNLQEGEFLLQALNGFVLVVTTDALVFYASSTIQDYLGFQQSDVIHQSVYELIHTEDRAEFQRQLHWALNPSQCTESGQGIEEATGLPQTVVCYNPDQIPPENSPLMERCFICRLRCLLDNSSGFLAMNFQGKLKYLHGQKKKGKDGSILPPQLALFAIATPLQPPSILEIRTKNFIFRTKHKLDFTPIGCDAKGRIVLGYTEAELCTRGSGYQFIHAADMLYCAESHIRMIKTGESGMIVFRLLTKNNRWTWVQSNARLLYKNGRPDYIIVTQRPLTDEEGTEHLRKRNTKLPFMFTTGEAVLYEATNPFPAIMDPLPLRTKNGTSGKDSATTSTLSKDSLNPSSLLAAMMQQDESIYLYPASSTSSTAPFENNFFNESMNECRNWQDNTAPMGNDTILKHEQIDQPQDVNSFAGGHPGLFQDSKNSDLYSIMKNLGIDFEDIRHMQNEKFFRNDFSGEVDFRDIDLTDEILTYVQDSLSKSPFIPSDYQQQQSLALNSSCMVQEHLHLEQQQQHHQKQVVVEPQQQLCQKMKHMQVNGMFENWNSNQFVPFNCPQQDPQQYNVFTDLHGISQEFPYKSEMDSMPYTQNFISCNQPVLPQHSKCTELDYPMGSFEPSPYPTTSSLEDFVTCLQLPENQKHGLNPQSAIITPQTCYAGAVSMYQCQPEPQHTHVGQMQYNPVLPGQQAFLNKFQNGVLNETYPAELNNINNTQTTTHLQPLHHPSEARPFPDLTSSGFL
# GAA850 FXN act: activators of GAA850 frataxin (FXN) promoter; HEK293 lucGAA850 FXN promoter luciferase reporter, 24 h; percent of 10 µM SAHA response; hit rate 0.56% among 360,000; activation, % at 6 µM;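 active means activation above the average of all compounds screened plus 3 SD, cutoff fixed separately per campaign, cut at about 7.5% in these data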
# STAT3 activator: activators of IL-6 induced STAT3 signaling. hit rate 0.91% among 190,000. AID 871. activation (% of control), % at 5.6 µM. U3A cells, IL-6 STAT3-luciferase reporter, luminescence; 100% = signal with IL-6 EC80 alone;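 active means activation above the screen-wide mean of compound activation plus 3 SD, cut at about 130% in these data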
#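 Detection: reporter luminescence signal / Assay system: STAT1-lacking human U3A cells, STAT3 luciferase reporter / Incubation: compound pre-incubation 1 h before IL-6, then 6 h stimulation at 37 °C / Control set: IL-6-only high control / Read-out: % activation relative to IL-6 control / Probe or stimulus: Interleukin-6, 33 ng/mL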
# A number is an active result; 0 = inactive; - = no result given. Shown are actives, neighbours in structure and some others; about 3.3% of the full set was active somewhere.
SMILES,ABCB6 inh 2,AHR act,GAA850 FXN act,STAT3 activator
O=C1OC(c2ccc(Br)cc2)=N/C1=C\N1CCCCC1,0,63,0,0
COc1ccc(-c2csc(Nc3cccnc3)n2)cc1,0,54.2,0,0
CN(C)[C@@H]1C(=O)C(C(=O)NCN2CCCC2)=C(O)[C@@]2(O)C(=O)C3=C(O)c4c(O)cccc4[C@@](C)(O)C3CC12 (stereo partly drawn),-,-,-,0
CC(C)Cn1c([N+](=O)[O-])nc2c1c(=O)[nH]c(=O)n2C,0,0,0,-
COc1ccc(CCNc2nc(C)nc3c2oc2ccccc23)cc1OC,0,0,0,0
O=C(Nc1nc2c(Cl)cccc2s1)C1CC1,0,54.9,0,-
COc1ccc(NC(=O)CC2Nc3cc(C)c(C)cc3NC2=O)c([N+](=O)[O-])c1 (stereo not drawn),0,61,0,0
O=C(COC(=O)c1ccc(=O)n(Cc2ccccc2)n1)Nc1ccc2c(c1)OCCO2,0,0,0,0
CCc1ccc(NC(=O)CCn2c(=O)c3cccn3c3ccccc32)cc1,0,49.6,0,-
O=C(CSc1ccc2ccccc2n1)NCc1ccc2c(c1)OCO2,0,64,0,0
O=C(Nc1ccc(Br)cc1)c1cccn1-c1ncc(C(F)(F)F)cc1Cl,0,62,0,0
COc1ccc(Cc2nnc(SCC(=O)NCC3CCCO3)o2)cc1 (stereo not drawn),0,0,0,0
COCCCN(C(C)=O)c1nc(-c2ccc(OC)cc2)cs1,72,0,0,0
O=C1c2ccccc2-c2nc3ncnn3c(-c3ccccc3Cl)c21,0,56,0,0
CCN(CC)CCCNC(=O)c1cc2c(-c3cccc(OC)c3)nn(C)c2s1,0,0,0,-
CC(C)n1c(SCC(=O)NC2CCCCC2)nnc1-c1ccco1,0,0,0,-
CCOc1ccc(C2=Nn3c(nnc3-c3ccco3)SC2)cc1,0,0,0,0
Cc1cccc(NC(=O)c2cccc(C(=O)Nc3cccc(C)n3)c2)n1,0,49.8,0,-
O=C(O/N=C1/CCSc2ccccc21)c1ccc(F)cc1,0,0,0,135
O=c1c2ccccc2nc(/C=C/c2ccccc2)n1CCc1ccccc1,0,0,0,0
O=c1cc(-c2ccccc2)[nH]n1-c1ccccc1,0,-,0,-
Nc1ccc2c(c1)OC1(CCCCC1)O2,0,-,0,134.7
CCOc1ccc(N2CC(C(=O)Nc3cc(C)on3)CC2=O)cc1 (stereo not drawn),0,76.1,0,0
CCn1c(=O)c2cc(C(=O)NCCOC)sc2c2ccccc21,0,0,0,-
Cc1cc2ncn(-c3ncccc3[N+](=O)[O-])c2cc1C,0,48,0,-
SMILES,ABCB6 inh 2,AHR act,GAA850 FXN act,STAT3 activator
Cc1nn(C(C)C(=O)N2CCc3ccccc32)c(C)c1[N+](=O)[O-] (stereo not drawn),0,63.0,0,0
CCn1ncc(C(=O)Nc2cccc(Cl)c2)c1C,0,79.2,0,0
O=C(CC1Nc2ccccc2NC1=O)NCc1cccnc1 (stereo not drawn),0,49,0,0
COc1ccc(-n2nnc3c(SC(C(C)=O)C(=O)N(C)C)ncnc32)cc1 (stereo not drawn),0,66.0,0,-
O=C(O)c1ccc2c(=O)n3c(nc2c1)/C(=C/c1ccc(Cl)c(Cl)c1)CC3,0,0,0,-
COc1cc(/C=C2/SC(=S)N(CC(=O)Nc3cccnc3)C2=O)cc(OC)c1OC,0,51,0,0
Cc1ccc(NC2CCCN(C(=O)CCc3scnc3C)C2)cc1C (stereo not drawn),0,50.2,0,-
Brc1cc2c(cc1-c1nc3ccccc3s1)OCO2,0,53.5,0,-
CCOC(=O)CNC(=O)CSc1nc(C)cc(C)c1C#N,0,0,0,0
O=C(N/N=C/c1cc([N+](=O)[O-])ccc1O)c1ccc(COc2ccc3c(c2)CCC3)o1,0,-,0,-
O=C(O)CCn1c(SCCc2ccccc2)nc2ccccc21,0,0,0,-
O=C(Nc1nc2c(Cl)c(Cl)ccc2s1)C1CC1,0,48.4,0,-
Cc1cc(C)c(S(=O)(=O)NC2CC3CCC2C3)c(C)c1 (stereo not drawn),0,0,0,-
CC(=O)C(=Nc1ccccc1Cl)NNc1ccc(Cl)cc1,0,0,0,0
O=C(CSc1n[nH]c(-c2cccs2)n1)NCc1ccc2c(c1)OCO2,0,58,0,0
Cc1ccc(-n2c(C)cc(C3=NNC(=NC4CC4)SC3)c2C)cc1C,0,51,0,0
COC(=O)Cn1c(CCS(=O)(=O)c2ccc(C)cc2)nc2ccccc21,0,0,0,0
C=CCn1c(Sc2nnc(C)s2)nc2c1c(=O)[nH]c(=O)n2C,68,0,0,0
CCOC(=O)Nc1ccc2c(C)cc(=O)oc2c1,0,0,0,0
Cn1cc(C(=O)N/N=C/C=C/c2ccccc2)ccc1=O,0,0,0,0
CC(=O)OCCNc1nc(-c2ccccc2)nc2ccccc12,0,58.0,0,0
O=C(Nc1nc(-c2ccc(F)cc2)cs1)c1cccc(N2C(=O)CCC2=O)c1,0,48,0,-
Brc1ccccc1-c1nc2c3ccccc3ncn2n1,0,65.6,0,-
N/C(=N/OC(=O)c1cccc([N+](=O)[O-])c1)c1cccc([N+](=O)[O-])c1,0,0,0,0
CCCCCCN(C(=O)CCCCCN1C(=O)NC(c2cccc([N+](=O)[O-])c2)C(C(=O)OCc2ccccc2)=C1C)C(C(=O)NCCCC)c1ccc(OCC(=O)OC)c(C(=O)OC)c1 (stereo not drawn),-,0,-,-
SMILES,ABCB6 inh 2,AHR act,GAA850 FXN act,STAT3 activator
C[C@H](O)[C@@H]1C(=O)N2CCc3ccc(-c4ccccc4)cc3[C@@H]2C[C@@H]1N(C)C(=S)Nc1ccc(F)cc1,0,-,0,-
COc1ccc(-c2ccc3oc(-c4ccsc4)c(-c4ccc(OC)cc4)c3c2)cc1,0,0,0,-
Oc1ccc(Br)cc1-c1cc(-c2ccccc2F)[nH]n1,0,56,0,134
Cc1ccc(Nc2nc(CSc3nnc(-c4cccs4)o3)cs2)cc1,0,0,0,0
Cc1ccc(O)c(-c2cc(-c3cccc(Br)c3)n[nH]2)c1,0,70,0,0
CCOC(=O)c1sc(=NC(=O)c2ccc(Cl)s2)n(C)c1C,0,0,0,136.8
COc1ccc(CCNc2nc(C)nc3c2nnn3Cc2ccccc2)cc1,0,0,0,-
CCC(c1nnnn1-c1ccc2c(c1)OCCO2)N1CCN(C(=O)C2CCCO2)CC1 (stereo not drawn),0,-,-,-
CCC(=NN=C(CC)c1ccccc1O)c1ccccc1O,0,-,0,-
Cc1cc(C)cc(OCc2ccc(C(=O)NN)o2)c1,0,79,0,-
COc1cccc(CNC(=O)N[C@@H](CC(C)C)C(=O)O)c1,63,0,0,0
O=C(NC1CC1)c1cccc(NC(=O)c2cnn(-c3ccccc3)n2)c1,0,59,0,-
CCN=C1S/C(=C\c2ccc(-c3cccc(C(=O)O)c3)o2)C(=O)N1CC,0,0,8.4,0
COc1cccc(N(CC(=O)Nc2ccc3c(c2)OCO3)S(=O)(=O)c2ccccc2)c1,0,76.0,0,0
CC(C)(C)c1ccc(-c2ccc3c(c2)S(=O)(=O)c2ccccc2C3=O)cc1,0,0,0,-
CC(C)(C)n1nc2c(c1NC(=O)c1c(F)cccc1F)CS(=O)(=O)C2,0,0,0,-
CCc1nc(Nc2ccc3c(c2)OCO3)c2oc3ccccc3c2n1,0,95.5,0,0
Cc1ccc(S(=O)(=O)N=N/C=C2\C=CC=CN2O)cc1,0,-,0,-
CN(C)CC(=O)c1c(N)n(Cc2ccccc2)c(=O)n(C)c1=O,0,0,0,0
CSc1nc(-c2ccccc2)nc(N)c1C(C)=O,-,0,-,0
N#CC1=C(N)NC(SCC(=O)Nc2ccccc2)=C(C#N)C12CCCC2,0,71,0,0
